MrgX1 allo act – positive allosteric modulators of MrgX1, primary screen, HEK293 cells, Fluo-4 calcium flux; Mas-related G-protein coupled receptor member X1 (Homo sapiens), Q96LB2; FDSS; hits give high values; B-score at 10 µM; 310,000 compounds, 0.63% hits; AID 588675, 2011;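 active = plate-corrected calcium response at least 3 library SD above typical, normal starting fluorescence, not activating the receptor alone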;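 note: compound read alongside a low EC10 to EC30 dose of BAM8-22 agonist; peak minus trough fluorescence over baseline measured at the second addition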
Target sequence (Q96LB2 whole entry, looked up): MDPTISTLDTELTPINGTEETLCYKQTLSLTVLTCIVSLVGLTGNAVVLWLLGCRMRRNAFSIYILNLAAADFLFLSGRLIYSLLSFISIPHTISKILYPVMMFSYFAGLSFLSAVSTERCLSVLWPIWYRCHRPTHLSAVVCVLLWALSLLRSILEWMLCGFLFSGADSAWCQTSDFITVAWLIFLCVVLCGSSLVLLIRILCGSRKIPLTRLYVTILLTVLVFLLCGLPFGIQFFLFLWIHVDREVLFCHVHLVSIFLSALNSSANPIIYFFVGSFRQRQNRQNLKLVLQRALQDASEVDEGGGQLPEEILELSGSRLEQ
RGS4 inh – RGS4 inhibitors, primary screen, cell-based, HEK293 M3R inducible RGS4, calcium flux. Regulator of G-protein signaling 4 (Homo sapiens), P49798. Fluo-4 calcium flux; hits give high values; triggered by carbachol at its EC20. B-score at 10 µM. 310,000 compounds, 0.45% hits. AID 463165, 2010;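 active = B-score, a plate-corrected calcium signal, over three deviations above library mean, with baseline fluorescence within five deviations of library mean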;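 note: RGS4 expression induced by doxycycline in cells with stable M3 receptor; B-score is computed from the integrated fluorescence ratio over baseline after carbachol; higher B-score means a larger calcium signal and so more RGS4 inhibition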
Target sequence (P49798 whole entry, looked up): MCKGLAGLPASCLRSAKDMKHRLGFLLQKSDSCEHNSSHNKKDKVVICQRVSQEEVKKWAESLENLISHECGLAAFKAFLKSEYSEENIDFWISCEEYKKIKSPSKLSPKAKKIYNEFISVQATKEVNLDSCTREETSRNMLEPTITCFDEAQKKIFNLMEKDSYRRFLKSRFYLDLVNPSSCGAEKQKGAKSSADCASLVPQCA
MrgX1 agonist – agonists of human MrgX1 receptor, primary screen, HEK293 cells, Fluo-4 calcium flux; Mas-related G-protein coupled receptor member X1 (Homo sapiens), Q96LB2; Fluo-4 calcium fluorescence, agonist mode; hits give high values; 310,000 compounds, 0.44% hits; B-score at 10 µM;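 active = calcium response B-score plate-corrected fluorescence ratio at least 3 library SD, with starting fluorescence B-score inside 5 SD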
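System – MrgX1-expressing HEK293 cells · Incubation – cells plated overnight, dye loaded 0.5 h 37 °C, 0.5 h room temperature · Technique – kinetic Fluo-4 NW fluorescence of intracellular calcium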
MrgX1 antag – antagonists of human MrgX1 receptor, primary screen, HEK293 cells, Fluo-4 calcium flux. B-score at 10 µM. 310,000 compounds, 1.3% hits. BAM8-22 antagonism; hits give low values;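 active = calcium-response B-score plate-corrected more than 3 library SD below zero, starting fluorescence within 5 deviations, no agonist response on first addition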;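 note: peak minus trough fluorescence over baseline after final BAM8-22 challenge near maximal dose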
RGS4 pot – RGS4 potentiators or activators, primary screen, cell-based, HEK293 M3R inducible RGS4, calcium flux; carbachol calcium flux Fluo4; hits give low values; 310,000 compounds, 0.92% hits; B-score at 10 µM;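 active = B-score of the integrated calcium signal more than 4 SD below the library mean, with starting fluorescence not abnormally high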;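 note: negative B-score means reduced calcium response which marks RGS4 activation or potentiation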
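Material: Inducible-RGS4 HEK293 cells carrying M3 receptor; also added: carbachol at ECmax as muscarinic agonist stimulus; incubation: compound preincubation 20 min at room temperature before agonist; signal: Fluo4-AM (2 µM) calcium-flux fluorescence, kinetic read; measure: integrated calcium ratio converted to B score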
MrgX1 antag conf – MrgX1 receptor antagonists, duplicate retest, confirmation, HEK293 cells, Fluo-4 calcium flux | shares compounds with MrgX1 antag | AID 602420, 2012 | 2,300 compounds, 19% hits | remaining BAM8-22 calcium response % of control (hits give low values), % at 10 µM | BAM8-22 calcium flux; hits give low values;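 active = remaining agonist calcium response no higher than 100% minus 3 SD of agonist-only control wells, with starting fluorescence near control levels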;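 note: agonist BAM8-22 given at a near maximal EC90 to ECmax level; peak minus minimum fluorescence divided by baseline after agonist addition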
HEK293 Ca flux – nonspecific calcium signal in parental HEK293, confirmation, counter-screen for MrgX1 antagonist project, parental HEK293 cells, Fluo-4 calcium flux | shares compounds with MrgX1 antag | Fluo-4 calcium fluorescence, FDSS | fluorescence ratio F(max-min)/F0 at 10 µM | 4,000 compounds, 2% hits;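 active = duplicate-averaged calcium fluorescence ratio at least three times the standard deviation of buffer wells, a nonspecific response in parental cells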
HEK293 Ca counter – calcium response in parental HEK293 cells, primary screen, counter-screen for MrgX1 allosteric activator project, cell-based, Fluo-4 calcium flux, duplicate. shares compounds with MrgX1 antag. Fluo-4 fluorescence ratio; hits give high values. fluorescence ratio F(max-min)/F0 at 10 µM. 4,000 compounds, 0.4% hits. AID 624114, 2012;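 active = calcium fluorescence ratio, averaged over duplicates, at least 3 SD of the buffer-well ratio, meaning a nonspecific response in receptor-free cells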;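 note: untransfected parental HEK293 lacking MrgX1 used as counterscreen for MrgX1 allosteric activators; fluorescence change taken during the second addition on a kinetic imager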
HEK293 Ca cntr2 – calcium response in parental HEK293 cells, primary screen, counter-screen for MrgX1 agonist project, cell-based, Fluo-4 calcium flux, duplicate, agonist mode; shares compounds with MrgX1 antag; Fluo-4 calcium fluorescence (FDSS); hits give high values; fluorescence ratio F(max-min)/F0 at 10 µM; 4,000 compounds, 8.7% hits; AID 624115, 2012;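 active = calcium fluorescence ratio at least three times the spread of buffer wells, meaning a non-specific response in parental cells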
A number is an active result; n = inactive; x = no result shown. This is a sample that favours compounds with a hit; in the whole collection about 3.5% have one here.

SMILES | MrgX1 allo act | RGS4 inh | MrgX1 agonist | MrgX1 antag | RGS4 pot | MrgX1 antag conf | HEK293 Ca flux | HEK293 Ca counter | HEK293 Ca cntr2
COc1ccc(C(=O)c2cn[nH]c2-c2cc(C)ccc2O)cc1 | n | n | n | -4.51 | n | n | n | n | n
COC(=O)c1c(NC(=O)c2ccccc2F)sc(C(=O)N2CCOCC2)c1C | n | n | n | n | n | x | x | x | x
CCCC1(c2ccccc2)NC(=O)N(CC(=O)c2[nH]c(C)c(C(=O)OCC)c2C)C1=O (stereo not given) | n | n | n | n | n | x | x | x | x
O=C(NCSC1=NCCS1)c1ccccc1 | n | n | n | -5.33 | n | n | n | n | n
COc1ccc(NC(=O)C2CCCN2C(=O)Nc2ccc(OC)cc2)cc1 (stereo not given) | x | n | x | x | n | x | x | x | x
NC(=O)C1CCN(c2ccc3c(c2)S(=O)(=O)c2ccccc2C3=O)CC1 | n | n | n | n | n | x | x | x | x
O=C1C(C=NCc2ccco2)=C(O)c2ccccc21 | n | n | n | -8.63 | n | n | n | n | n
Cc1ccc(NC2=NC(c3ccc(F)cc3)n3c(nc(C)cc3=O)N2)c(C)c1 (stereo not given) | n | n | n | n | n | x | x | x | x
CCOC(=O)N1CCC(N2CCN(c3cc(C)ccc3C)CC2)CC1 | n | n | n | -8.8 | n | n | n | n | n
Cc1cc(NC(=O)c2ccc(Cl)cc2)ccc1NC(=O)c1ccccc1Cl | n | n | n | n | n | x | x | x | x
COc1ccc(CN2C3CCCC2CC(NC(=O)Nc2cccc(C)c2)C3)cc1 (stereo not given) | n | n | n | -7.9 | n | 72% | n | n | n
O=C(C1CCC(Cn2c(=S)[nH]c3ccccc3c2=O)CC1)N1CCOCC1 (stereo not given) | n | n | n | n | n | x | x | x | x
COc1ccccc1C(=O)Nc1ccnn1C1CCN(C(=O)c2ccoc2)CC1 | n | n | n | -6 | n | n | n | n | n
Nc1nonc1-c1nc2ccccc2n1CC(=O)N1CCCCC1 | n | n | n | -5.4 | n | n | n | n | n
O=C(CO/N=C1\CCCc2nonc21)Nc1ccc(Br)cc1 | n | n | n | n | n | x | x | x | x
COCC(=O)n1nc(-c2ccccc2)nc1NCc1ccc(N(C)C)cc1 | n | n | n | n | n | x | x | x | x
Cc1ccccc1OCC(=O)Nc1ccc(C)c(S(=O)(=O)N2CCCCCC2)c1 | n | n | n | n | n | x | x | x | x
CCOc1ccccc1/C=C(\C#N)C(=O)NC1CC1 | n | n | n | n | n | x | x | x | x
CC(C)(C)c1ccc(Cn2nnc3c(=O)[nH]c(C4CCCN(C(=O)Cc5cccs5)C4)nc32)cc1 (stereo not given) | n | n | n | n | n | x | x | x | x
COc1ccc(Cl)cc1NS(=O)(=O)N1CCOCC1 | n | n | n | -6.22 | n | n | n | n | n
N=c1n(Cc2ccccc2)c2ccccc2n1CC(O)c1ccccc1 (stereo not given) | n | n | n | -5.6 | n | n | n | n | n
CCOC(=O)c1cnc2c(C)cc(Cl)cc2c1N1CCN(C)CC1 | n | n | n | n | n | x | x | x | x
O=C(NCc1ccccc1)c1c[nH]c2cc3c(cc2c1=O)OCCO3 | n | n | n | -5.47 | n | n | n | n | n
Cc1ccc(C)c(CSC2=NCCN2S(=O)(=O)c2ccccc2)c1 | n | n | n | n | n | x | x | x | x
c1ccc(CN2CN=C(Nc3nc4ccccc4s3)NC2)cc1 | n | n | n | n | n | x | x | x | x
SMILES | MrgX1 allo act | RGS4 inh | MrgX1 agonist | MrgX1 antag | RGS4 pot | MrgX1 antag conf | HEK293 Ca flux | HEK293 Ca counter | HEK293 Ca cntr2
CC1(C)C(C=C(Cl)Cl)C1C(=O)N1CCN(c2ccccc2)CC1 (stereo not given) | n | n | n | -6.6 | n | n | n | n | n
COc1ccccc1Nc1ncccc1C(=O)O | n | n | n | -8.53 | n | 77.1% | n | n | n
Cc1cc(Cl)ccc1C(=O)C1CCCN(C(=O)c2ccc3ncccc3c2)C1 (stereo not given) | n | n | n | n | n | x | x | x | x
O=c1[nH]c2ccccc2nc1-c1ccccc1 | n | n | n | n | n | x | x | x | x
COc1ccccc1NC(=O)COc1cc(C)nc(C(C)C)n1 | n | n | n | -5.4 | n | n | n | n | n
CC1(C)CC(=O)c2sc(NC(=O)c3ccccc3)nc2C1 | n | n | n | n | n | x | x | x | x
COc1cc(C(=O)Oc2ccccc2)ccc1OCc1c(C)noc1C | n | n | n | -5.96 | n | n | n | n | n
O=c1[nH]c(C(F)(F)F)nc2c1nnn2Cc1ccccc1F | n | n | n | -5.2 | n | n | n | n | n
Cc1oc2c(CN(C)C)c(O)ccc2c(=O)c1-c1ccc2ccccc2n1 | n | n | n | -8.56 | n | n | n | n | n
Cc1cccc(N2CCN(C(=O)Cc3cn(C)c4ccccc34)CC2)c1C | n | n | n | -4.67 | n | 80.6% | n | n | n
Cc1cc(NC(=O)Nc2cccc([N+](=O)[O-])c2)no1 | n | n | n | n | n | x | x | x | x
COc1ccccc1CNC(=O)COC(=O)C1CCN(c2ccc(C(F)(F)F)cn2)CC1 | n | n | n | -7.65 | n | n | n | n | n
O=C(NCc1cn2ccsc2n1)c1c(F)cccc1Cl | n | n | n | -4.96 | n | n | n | n | n
O=C(Nc1ccc(NC(=O)c2ccc(Cl)c(S(=O)(=O)N3CCOCC3)c2)cc1)c1ccccc1 | n | n | n | n | n | x | x | x | x
Cc1cc(C)c2cc3c(ccn3C3OC[C@H](O)[C@H](O)[C@H]3O)cc2n1 (stereo not given in full) | n | n | n | -6.36 | n | n | n | n | n
CCn1c(SCC(=O)N(C(C)C)C(C)C)nnc1-c1cc2ccccc2cc1O | n | n | n | -6.2 | n | n | n | n | n
COc1ccc(CN2CCN(Cc3ccc(CO)o3)CC2CCO)cc1C (stereo not given) | n | n | n | n | n | x | x | x | x
COc1ccc(CC(=O)NCC(=O)Nc2ccccc2Br)cc1 | n | n | n | -6 | n | n | n | n | n
Cc1cc(NC(=O)CCC(=O)N(CC(=O)NC2CCCC2)c2ccc(C(C)C)cc2)no1 | n | n | n | n | n | x | x | x | x

Bioassay records as filed in PubChem BioAssay.
